Reference: ChEMBL document CHEMBL1126163, “Decreased histamine release by luteinizing hormone-releasing hormone antagonists obtained upon translocation of the cationic amino acid from position 8 to position 7” (1992)
Converted amounts (≈) assume the structure as drawn. Where a SMILES comes first, the peptide text is derived from it. [ ]: non-standard residue; d: D form. The star is where a group is joined. dPhe(4-Cl) = N[C@H](Cc1ccc(Cl)cc1)C(=O)O; d2Nal = N[C@H](Cc1ccc2ccccc2c1)C(=O)O; Lys(iPr) = CC(C)NCCCC[C@H](N)C(=O)O; d3Pal = N[C@H](Cc1cccnc1)C(=O)O; Nicotinoyl = O=C(c1cccnc1)*

Assays:
Rattus norvegicus [1] = species: Rattus norvegicus; assay: Compound was evaluated for its ovulating activity in anti-ovulatory assay (AOA) by using 10 rats at the dose of 2 microgram; assay type: functional
Method in brief: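 Standard antiovulatory assay in 4-day cycling female rats, 10 rats per dose group. Each analogue was given at the stated dose in μg per rat, and the read-out was the number of rats ovulating out of 10.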

Rattus norvegicus [2] = species: Rattus norvegicus; assay: In vitro histamine release from isolated rat mast cells.; assay type: functional; conditions: read-out: ED50 (the source's name)
Method in brief: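 Histamine release from rat mast cells in vitro, run in duplicate with mast cells from three different rats. LHRH and Nal-Arg standards were included with each set of analogues. The read-out was the ED50 in μg/mL, reported as mean ± SEM.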

EC50 (Rattus norvegicus [2]) | SMILES | AOA (Rattus norvegicus [1])
70 mg/L (≈ 40.9 µM) | CC(=O)N[C@H](Cc1ccc2ccccc2c1)C(=O)N[C@H](Cc1ccc(Cl)cc1)C(=O)N[C@H](Cc1cccnc1)C(=O)N[C@@H](CO)C(=O)N[C@@H](CCCCNC(=O)c1ccccn1)C(=O)N[C@H](CCCCNC(=O)c1ccccn1)C(=O)N[C@@H](CCCCNC(C)C)C(=O)N[C@@H](CCCCNC(=O)c1cccnc1)C(=O)N1CCC[C@H]1C(=O)N[C@H](C)C(N)=O | 8
2.4 mg/L (≈ 1.63 µM) | CC(=O)N[C@H](Cc1ccc2ccccc2c1)C(=O)N[C@H](Cc1ccc(Cl)cc1)C(=O)N[C@H](Cc1c[nH]c2ccccc12)C(=O)N[C@@H](CO)C(=O)N[C@@H](Cc1ccc(O)cc1)C(=O)N[C@H](CCCN=C(N)N)C(=O)N[C@@H](CCCN=C(N)N)C(=O)N[C@@H](CC(C)C)C(=O)N1CCC[C@H]1C(=O)N[C@H](C)C(N)=O | 10
0.1 mg/L (≈ 0.0681 µM) | CC(=O)N[C@H](Cc1ccc2ccccc2c1)C(=O)N[C@H](Cc1ccc(Cl)cc1)C(=O)N[C@H](Cc1c[nH]c2ccccc12)C(=O)N[C@@H](CO)C(=O)N[C@@H](Cc1ccc(O)cc1)C(=O)N[C@H](CCCN=C(N)N)C(=O)N[C@@H](CC(C)C)C(=O)N[C@@H](CCCN=C(N)N)C(=O)N1CCC[C@H]1C(=O)N[C@H](C)C(N)=O (Ac-[d2Nal][dPhe(4-Cl)][dW]SY[dR]LRP[dA]-NH2) | 
> 300 mg/L | CC(=O)N[C@H](Cc1ccc2ccccc2c1)C(=O)N[C@H](Cc1ccc(Cl)cc1)C(=O)N[C@H](Cc1cccnc1)C(=O)N[C@@H](CO)C(=O)N[C@@H](CCCCNC(=O)c1cccnc1)C(=O)N[C@H](CCCCNC(=O)c1cccnc1)C(=O)N[C@@H](CC(C)C)C(=O)N[C@@H](CCCCNC(C)C)C(=O)N1CCC[C@H]1C(=O)N[C@H](C)C(N)=O [Antide] (Ac-[d2Nal][dPhe(4-Cl)][d3Pal]SK(Nicotinoyl)[dK](Nicotinoyl)L[Lys(iPr)]P[dA]-NH2) | 
